Experimental data taken from ChEMBL document CHEMBL3425494, “Design, synthesis, and antitumor evaluation of novel histone deacetylase inhibitors equipped with a phenylsulfonylfuroxan module as a nitric oxide donor” (J Med Chem, 2015).
The source made the active and inactive calls. The rule behind the calls is not given here.

Legend:
[1] = tested on: HeLa; assay: Cytotoxicity against human HeLa cells assessed as growth inhibition after 48 hrs by MTT assay; format: functional, cell-based
[2] = tested on: HUVEC; assay: Cytotoxicity against HUVEC assessed as growth inhibition after 48 hrs by MTT assay; format: cell-based; settings: Homo sapiens
[3] = tested on: HEL; assay: Antitumor activity against human HEL cells xenografted in BALB/c-nu mouse assessed as decrease in tumor volume at 100 mg/kg/day, po administered for 21 days measured every 3 days during compound dosing relative to control; format: functional
Procedure, shortened: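 Male athymic nude mice (6–8 weeks) inoculated s.c. in right flank with HEL cells cultured in RPMI 1640/10% FBS; treatment began when tumors were about 100 mm³ (~10 days), 6 mice per group. Oral gavage daily for 21 days; vehicle control PBS containing DMSO. Caliper measurement every 3 days, V = ab²/2; T/C = mean RTV treated / mean RTV control, RTV = Vt/V0.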

[4] = tested on: Mus musculus; assay: Toxicity in BALB/c-nu mouse xenografted with human HEL cells assessed as effect on liver at 120 mg/kg/day, po administered for 21 days; format: organism-based; parameters: route oral; settings: in vivo, 504 h
Procedure, shortened: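 Nude mice bearing HEL xenografts dosed orally 120 mg/kg/day for 21 days, 6 per group, controls on PBS/DMSO vehicle. After treatment, mice sacrificed and dissected to examine internal organs.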

[5] = Cytotoxicity against human U937 cells assessed as growth inhibition after 48 hrs by MTT assay; format: functional, cell-based; settings: U-937, 48 h
[6] = Cytotoxicity against human ES2 cells assessed as growth inhibition after 48 hrs by MTT assay; format: functional, cell-based; settings: ES-2, 48 h
[7] = target: T1, Histone deacetylase 11 (Homo sapiens, UniProt Q96DB2); assay: Inhibition of full length human recombinant HDAC11 expressed in baculovirus infected insect S9 cells after 30 mins by fluorescence assay
T1 sequence (Q96DB2 whole entry): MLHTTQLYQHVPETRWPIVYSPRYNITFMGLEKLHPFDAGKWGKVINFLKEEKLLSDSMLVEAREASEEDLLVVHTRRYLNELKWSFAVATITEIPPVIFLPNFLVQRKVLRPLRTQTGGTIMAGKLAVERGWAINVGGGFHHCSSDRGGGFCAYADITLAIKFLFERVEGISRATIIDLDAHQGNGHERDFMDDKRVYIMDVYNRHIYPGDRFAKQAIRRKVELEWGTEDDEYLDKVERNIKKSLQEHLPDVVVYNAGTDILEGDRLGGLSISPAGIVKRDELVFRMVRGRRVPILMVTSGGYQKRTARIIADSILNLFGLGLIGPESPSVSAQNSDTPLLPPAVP

[8] = tested on: HEL; assay: Cytotoxicity against hemoglobin treated human HEL cells assessed as growth inhibition at 2 uM treated for 24 hrs post hemoglobin challenge measured after 48 hrs by MTT assay; format: functional, cell-based
Procedure, shortened: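 HEL cells in RPMI 1640/10% FBS, 37 °C, 5% CO₂, plated ≥4 h before treatment; pretreated 1 h with hemoglobin (0, 2.5, 5, 10 or 20 µM), then 2 µM compound for 24 h, incubated a further 48 h. MTT 0.5%, 4 h, formazan dissolved in DMSO, absorbance 490 and 630 nm; percent growth inhibition versus control; three independent experiments, mean ± SD.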

[9] = tested on: HEL; assay: Cell cycle arrest in human HEL cells assessed as accumulation at S phase at 0.5 uM after 48 hrs by propidium iodide staining-based flow cytometric analysis (reference value: 46.88%); format: functional
[10] = Cytotoxicity against human 3AO cells assessed as growth inhibition after 48 hrs by MTT assay; format: functional, cell-based
[11] = tested on: HEL; assay: Induction of apoptosis in human HEL cells after 24 hrs by 7-AAD-annexin-V/propidium iodide staining-based flow cytometric analysis; format: functional, cell-based
Procedure, shortened: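 HEL cells (1 × 10⁵/well) grown 24 h, then treated 24 h at 0.5, 1 or 2 µM in fresh medium; 0.1% DMSO control. Cells collected, washed with cold PBS, stained in binding buffer with 7-AAD and propidium iodide (PE-Annexin V kit) 15 min at 25 °C in the dark; apoptotic fraction by flow cytometry.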

[12] = tested on: HEL; assay: Cell cycle arrest in human HEL cells assessed as accumulation at G2 phase at 0.5 uM after 48 hrs by propidium iodide staining-based flow cytometric analysis (reference value: 5.28%); format: functional
[13] = target: T2, Protein deacetylase HDAC6 (Homo sapiens) (UniProt Q9UBN7); settings: MV4-11, 12.5 nM
T2 sequence (whole entry): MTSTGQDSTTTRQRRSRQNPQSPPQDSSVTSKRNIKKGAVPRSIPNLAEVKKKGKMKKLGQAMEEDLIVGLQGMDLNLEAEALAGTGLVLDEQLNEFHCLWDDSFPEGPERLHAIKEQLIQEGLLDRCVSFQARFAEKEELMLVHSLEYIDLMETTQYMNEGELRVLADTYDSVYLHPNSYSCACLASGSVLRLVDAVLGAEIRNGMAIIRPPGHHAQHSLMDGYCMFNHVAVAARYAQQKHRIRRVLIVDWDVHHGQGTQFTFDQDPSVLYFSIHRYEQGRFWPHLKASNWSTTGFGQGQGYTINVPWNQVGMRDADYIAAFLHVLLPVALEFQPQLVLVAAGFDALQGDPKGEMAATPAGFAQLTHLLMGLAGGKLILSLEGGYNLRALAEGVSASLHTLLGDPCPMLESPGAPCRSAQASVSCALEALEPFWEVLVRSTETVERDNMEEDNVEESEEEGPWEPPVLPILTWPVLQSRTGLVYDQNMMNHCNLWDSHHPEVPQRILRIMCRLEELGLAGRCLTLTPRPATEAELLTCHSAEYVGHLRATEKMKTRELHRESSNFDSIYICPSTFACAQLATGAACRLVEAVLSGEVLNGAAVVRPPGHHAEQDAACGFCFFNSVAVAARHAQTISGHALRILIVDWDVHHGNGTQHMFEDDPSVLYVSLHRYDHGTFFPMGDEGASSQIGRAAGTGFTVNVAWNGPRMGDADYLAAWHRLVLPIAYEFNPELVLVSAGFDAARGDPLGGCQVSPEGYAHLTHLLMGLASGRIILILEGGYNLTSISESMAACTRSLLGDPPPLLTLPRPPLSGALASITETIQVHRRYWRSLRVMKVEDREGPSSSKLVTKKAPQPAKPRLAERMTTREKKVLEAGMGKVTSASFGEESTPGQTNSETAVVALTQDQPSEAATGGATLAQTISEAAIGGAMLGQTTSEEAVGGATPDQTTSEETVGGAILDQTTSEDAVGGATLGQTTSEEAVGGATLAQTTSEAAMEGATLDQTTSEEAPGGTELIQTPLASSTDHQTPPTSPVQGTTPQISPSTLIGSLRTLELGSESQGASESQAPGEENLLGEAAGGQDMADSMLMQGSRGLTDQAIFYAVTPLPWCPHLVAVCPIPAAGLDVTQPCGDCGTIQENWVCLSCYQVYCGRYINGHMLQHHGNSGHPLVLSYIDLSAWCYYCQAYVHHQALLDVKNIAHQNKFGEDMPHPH

[14] = tested on: HEL; assay: Cell cycle arrest in human HEL cells assessed as accumulation at G1 phase at 0.5 uM after 48 hrs by propidium iodide staining-based flow cytometric analysis (reference value: 47.87%); format: functional

Which results are given for `O=C(CCCCCOc1no[n+]([O-])c1S(=O)(=O)c1ccccc1)NO`?
IC50 [1]: 1550 nM; IC50 [2]: 27100 nM; T/C [3]: 56%; Activity [4]: Non-toxic; IC50 [5]: 3100 nM; IC50 [6]: 1390 nM; IC50 [7]: 608 nM; growth inhibition (GI) [8]: inactive; Activity [9]: 9.31%; IC50 [10]: 5840 nM; Activity [11]: Dose-dependent effect; Activity [12]: 0.45%; inhibition [13]: Active; Activity [14]: 90.24%
